Here are results for two compounds from PMC11557630 (Targeted Oncology, 2024).

The structures appear in SMILES notation.

The subject of data set [1] is patients with refractory solid tumors. The data set can be described thus: Safety and tolerability. It is filed as in vivo, human. The conditions noted are these: for Patients with AEs causally related to adavosertib: 12 patients. In a few lines:
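Open-label, multicenter escalation: oral adavosertib 175 mg twice daily on a 3-days-on/4-days-off schedule, plus continuous oral olaparib 200 mg twice daily, in 21-day cycles. DLTs were recorded in cycle 1, a window extendable up to 2 weeks after drug-related delays; DLT-evaluable patients received >75% of planned doses. AEs were graded by CTCAE v4.03 via examination, vital signs and laboratory tests.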

For data set [2], the system named is patients with relapsed extensive-stage SCLC. As to the kind of experiment: Safety and tolerability. The data set is classed as in vivo, human. As to conditions: part B SCLC cohort. In a few lines: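 Oral adavosertib 200 mg once daily on days 1–3 and 8–10 of a 21-day cycle, plus continuous oral olaparib 200 mg twice daily. AEs were graded by CTCAE v4.03 and assessed by physical examination, vital signs (blood pressure, pulse, body temperature) and laboratory parameters, from enrollment through post-treatment follow-up. Safety data were summarized descriptively.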

The subject of data set [3] is cell kill activity. The conditions noted are these: preclinically determined; no reference given; cited from earlier work.
In data set [4] the test system is PARP inhibitor-resistant ovarian cancer. As to conditions: adavosertib monotherapy arm; cited from earlier work.
Data set [5] can be described thus: Plasma pharmacokinetics of adavosertib and olaparib, part A. The data set is classed as in vivo, human.
[6] abbreviates: in combination with olaparib, cohort 4.2.
Setting [7] is: in combination with olaparib, cohort 7.4.
Where [8] appears, read: with adavosertib 175 mg bid vs olaparib alone.

Regarding `C=CCn1c(=O)c2cnc(Nc3ccc(N4CCN(C)CC4)cc3)nc2n1-c1cccc(C(C)(C)O)n1` [adavosertib], the “Patients with an AE leading to dose reduction of adavosertib” value in data set [1] (cohort 4.2, five patients) stood at 35.7%. Further, the “Patients with an AE leading to dose interruption of adavosertib” value in data set [1] (cohort 4.2, seven patients) was found to be 50.0%. For the same compound, in data set [1] (cohort 7.4, five patients), the “Patients with an AE leading to dose interruption of adavosertib” value is 38.5%. In addition, the “Patients with an AE leading to dose reduction of adavosertib” value in data set [1] (cohort 7.4, three patients) was determined as 23.1%. Moreover, in data set [1] (days 1–3, 8–10/21-day cycle, plus continuous olaparib 200 mg bid (cohort 4.2)), the “MTD for adavosertib bid” value came to 175 mg. Further, in data set [1] (setting [6]), the “Anemia causally related to adavosertib” value is on record as 35.7%, the “Decreased appetite causally related to adavosertib” value is listed as 50.0%, the “Diarrhea causally related to adavosertib” value came to 50.0% and the “Fatigue causally related to adavosertib” value was 64.3%. Further, in data set [1] (setting [6]), the “Nausea causally related to adavosertib” value is 50.0% and the “Patients with AEs causally related to adavosertib” value came to 85.7%. In addition, in data set [1] (in combination with olaparib, cohort 4.2, three patients), the “Patients with serious AEs causally related to adavosertib” value is on record as 21.4%. For the same compound, in data set [1] (setting [7]), the “Anemia causally related to adavosertib” value came to 38.5%, the “Decreased appetite causally related to adavosertib” value is reported as 30.8%, the “Diarrhea causally related to adavosertib” value was found to be 38.5% and the “Fatigue causally related to adavosertib” value turned out to be 15.4%. In data set [1] (setting [7]), the “Nausea causally related to adavosertib” value was 23.1% and the “Patients with AEs causally related to adavosertib” value is 92.3%. In addition, in data set [1] (in combination with olaparib, cohort 7.4, one patient (dizziness)), the “Patients with serious AEs causally related to adavosertib” value stood at 7.7%. Also, the “Patients with CTCAE grade ≥ 3 events causally related to adavosertib” value in data set [1] (in combination with olaparib, part A overall, 52 patients) worked out at 43.7%. In addition, the “AEs with an outcome of death considered causally related to adavosertib” value in data set [1] (part A overall, sepsis, not a result of a DLT) is recorded as “one”. Besides, in data set [2], the “AEs leading to dose reductions of adavosertib” value was “one” and the “AEs leading to interruptions of adavosertib” value is “three”. The “Target adavosertib plasma concentration range for cell kill activity” value in data set [3] is 0.5 to 1 µM. For the same compound, the Clinical benefit rate in data set [4] is 63%.
As to `O=C(c1cc(Cc2n[nH]c(=O)c3ccccc23)ccc1F)N1CCN(C(=O)C2CC2)CC1` [olaparib, reference compound], the “Patients with an AE leading to dose interruption of olaparib” value was 64.3% in data set [1] (cohort 4.2, nine patients) and 61.5% in data set [1] (cohort 7.4, eight patients). Moreover, the “Patients with an AE leading to dose reduction of olaparib” value worked out at 21.4% in data set [1] (cohort 4.2, three patients) and 23.1% in data set [1] (cohort 7.4, three patients). Besides, the “AEs leading to interruptions of olaparib” value in data set [2] is given as “five”. The “Ratio of olaparib plus adavosertib to olaparib alone for AUC0–10 and/or Cmax” value in data set [5] (in some patients (high outliers)) was “exceeded 2”. In addition, the “Difference between exposure to olaparib in the presence of adavosertib and to olaparib alone” value in data set [5] (part A) is “no statistically significant difference”. For the same compound, the “Olaparib Cmin,ss compared with the IC95 in preclinical studies” value in data set [5] (part A, Supplementary Fig. 3) is reported as “comparable”. In data set [5] (setting [8]), the “Increase in olaparib AUC0–10” value was determined as 33%. Besides, the “Increase in olaparib Cmax” value in data set [5] (setting [8]) turned out to be 18%.
